Data: ChEMBL document CHEMBL1123436, “Comparative toxicities and analgesic activities of three monomethylated analogues of acetaminophen” (J Med Chem, 1986)
“And” between values parts separate entries of the source, which are not always exact repeats. Equal entries are not always repeated.

Experiments:
[1] = test system: Mus musculus; assay: Time course of Distribution of Radioactivity in Mice stomach after 3 mmol/kg dose of the Compound after 3 h; format: ADME, organism-based; conditions: in vivo
How it was run: (§1)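 Groups of 12 mice given [acetyl-14C]-labelled drug ip, 3 mmol/kg (0.45 mCi/mmol), housed individually with urine/feces separation. Four killed at each of 1, 3 and 24 h by exsanguination. Tissues (~100 mg) digested in Soluene 350; blood digested and peroxide-bleached; feces freeze-dried, rehydrated, digested and bleached. Scintillation counting; nmol equiv/mg tissue or per mL blood/urine, means ± SE (N = 4).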

[2] = test system: Mus musculus; assay: Time course of Distribution of Radioactivity in Mice brain after 3 mmol/kg dose of the Compound after 3 h; format: ADME, organism-based; conditions: in vivo; how it was run: as §1
[3] = test system: Mus musculus; assay: Time course of Distribution of Radioactivity in Mice feces after 3 mmol/kg dose of the Compound after 3 h; format: ADME, organism-based; conditions: in vivo; how it was run: as §1
[4] = test system: Mus musculus; assay: Time course of Distribution of Radioactivity in Mice kidney after 3 mmol/kg dose of the Compound after 24 h; format: ADME, organism-based; conditions: in vivo; how it was run: as §1
[5] = test system: Mus musculus; assay: Time course of Distribution of Radioactivity in Mice feces after 3 mmol/kg dose of the Compound after 1 hr; format: ADME, organism-based; conditions: in vivo; how it was run: as §1
[6] = test system: Mus musculus; assay: Time course of Distribution of Radioactivity in Mice Liver after 3 mmol/kg dose of the Compound after 1 h; format: ADME, organism-based; conditions: in vivo; how it was run: as §1
[7] = test system: Mus musculus; assay: Time course of Distribution of Radioactivity in Mice blood after 3 mmol/kg dose of the Compound after 3 h; format: ADME, organism-based; conditions: in vivo; how it was run: as §1
[8] = test system: Mus musculus; assay: Time course of Distribution of Radioactivity in Mice lungs/heart after 3 mmol/kg dose of the Compound after 1 h; format: ADME, organism-based, Lung; conditions: in vivo; how it was run: as §1
[9] = test system: Mus musculus; assay: Time course of Distribution of Radioactivity in Mice intestine after 3 mmol/kg dose of the Compound after 3 h; format: ADME, organism-based; conditions: in vivo; how it was run: as §1
[10] = test system: Mus musculus; assay: Time course of Distribution of Radioactivity in Mice brain after 3 mmol/kg dose of the Compound after 1 h; format: ADME, organism-based; conditions: in vivo; how it was run: as §1
[11] = test system: Mus musculus; assay: Time course of Distribution of Radioactivity in Mice spleen after 3 mmol/kg dose of the Compound after 24 h; format: ADME, organism-based; conditions: in vivo; how it was run: as §1
[12] = test system: Mus musculus; assay: Time course of Distribution of Radioactivity in Mice Urine after 3 mmol/kg dose of the Compound after 1 h; format: ADME, organism-based; conditions: in vivo; how it was run: as §1
[13] = test system: Mus musculus; assay: Urinary Metabolic (3-hydroxy-N-methylacetaminophen) profile in the mouse 24 hr after dose of 3 mmol/kg of the compound; format: ADME, organism-based, Urine; conditions: in vivo
[14] = test system: Mus musculus; assay: Time course of Distribution of Radioactivity in Mice spleen after 3 mmol/kg dose of the Compound after 1 h; format: ADME, organism-based; conditions: in vivo; how it was run: as §1
[15] = species: Mus musculus; assay: Analgesic activity determined in mice using the Bradykinin-induced Writhing test; format: organism-based
How it was run: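 Male CD1 mice (15–20 g), test drug given orally 15 min before bradykinin ip (4 μg in 0.2 mL sterile water), then a second bradykinin injection (0.2 μg/0.1 mL) 15 min later. Writhing was scored over the next 10 min, with control groups of 10 mice. ED50 was derived by log-probit analysis from at least five doses, with 95% limits.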

[16] = test system: Mus musculus; assay: Hepatotoxicity in Swiss-Webster Mice Caused by compound at 1000 mg/kg (i.p.) dose; 5/10; conditions: route intraperitoneal
[17] = test system: Mus musculus; assay: Time course of Distribution of Radioactivity in Mice intestine after 3 mmol/kg dose of the Compound after 1 h; format: ADME, organism-based; conditions: in vivo; how it was run: as §1
[18] = test system: Mus musculus; assay: Time course of Distribution of Radioactivity in Mice Liver after 3 mmol/kg dose of the Compound after 24 h; format: ADME, organism-based; conditions: in vivo; how it was run: as §1
[19] = test system: Mus musculus; assay: (§2) Hepatotoxicity in Swiss-Webster Mice Caused by compound at 500 mg/kg (i.p.) dose; format: functional, organism-based; design: dose 500 mg/kg
How it was run: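 Male Swiss-Webster mice (20 g), groups of 10, dosed ip in saline; some groups pretreated with phenobarbital (80 mg/kg ip at 72, 60, 48, 24 h), cobaltous chloride (30 mg/kg ip at 48, 36, 24, 12 h) or neat piperonyl butoxide (1360 mg/kg ip, 30 min before). Survivors killed at 24 h; plasma ALT measured, liver H&E sections scored for necrosis; means ± SE.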

[20] = test system: Mus musculus; assay: Time course of Distribution of Radioactivity in Mice lungs/heart after 3 mmol/kg dose of the Compound after 24 h; format: ADME, organism-based, Lung; conditions: in vivo; how it was run: as §1
[21] = test system: Mus musculus; assay: Time course of Distribution of Radioactivity in Mice lungs/heart after 3 mmol/kg dose of the Compound after 3 h; format: ADME, organism-based, Lung; conditions: in vivo; how it was run: as §1
[22] = test system: Mus musculus; assay: Hepatotoxicity in Swiss-Webster Mice Caused by compound at 500 mg/kg (i.p.) dose; 9/10; format: functional; conditions: route intraperitoneal
How it was run: (§3)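 Male Swiss-Webster mice (20 g), groups of 10, were given a single ip dose of drug in saline with no pretreatment. Survivors were decapitated at 24 h and counted. Plasma ALT was measured, and liver sections (formalin-fixed, paraffin, H&E) were scored for necrosis severity in survivors. Values are means ± SE.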

[23] = test system: Mus musculus; assay: Time course of Distribution of Radioactivity in Mice blood after 3 mmol/kg dose of the Compound after 1 h; format: ADME, organism-based; conditions: in vivo; how it was run: as §1
[24] = test system: Mus musculus; assay: Time course of Distribution of Radioactivity in Mice Liver after 3 mmol/kg dose of the Compound after 3 h; format: ADME, organism-based; conditions: in vivo; how it was run: as §1
[25] = test system: Mus musculus; assay: Urinary Metabolic (Acetaminophen) profile in the mouse 24 h after dose of 3 mmol/kg of the compound; format: ADME, organism-based, Urine; conditions: in vivo
[26] = test system: Mus musculus; assay: Urinary Metabolic (N-methylacetaminophen) profile in the mouse 24 hr after dose of 3 mmol/kg of the compound; format: ADME, organism-based, Urine; conditions: in vivo
[27] = test system: Mus musculus; assay: Time course of Distribution of Radioactivity in Mice kidney after 3 mmol/kg dose of the Compound after 3 h; format: ADME, organism-based; conditions: in vivo; how it was run: as §1
[28] = test system: Mus musculus; assay: Time course of Distribution of Radioactivity in Mice stomach after 3 mmol/kg dose of the Compound after 24 h; format: ADME, organism-based; conditions: in vivo; how it was run: as §1
[29] = test system: Mus musculus; assay: Time course of Distribution of Radioactivity in Mice intestine after 3 mmol/kg dose of the Compound after 24 h; format: ADME, organism-based; conditions: in vivo; how it was run: as §1
[30] = test system: Mus musculus; assay: Time course of Distribution of Radioactivity in Mice kidney after 3 mmol/kg dose of the Compound after 1 h; format: ADME, organism-based; conditions: in vivo; how it was run: as §1
[31] = test system: Mus musculus; assay: Time course of Distribution of Radioactivity in Mice blood after 3 mmol/kg dose of the Compound after 24 h; format: ADME, organism-based; conditions: in vivo; how it was run: as §1
[32] = test system: Mus musculus; assay: Time course of Distribution of Radioactivity in Mice stomach after 3 mmol/kg dose of the Compound after 1 h; format: ADME, organism-based; conditions: in vivo; how it was run: as §1
[33] = test system: Mus musculus; assay: as §2; format: functional; conditions: route intraperitoneal; how it was run: as §3
[34] = test system: Mus musculus; assay: Time course of Distribution of Radioactivity in Mice feces after 3 mmol/kg dose of the Compound after 24 h; format: ADME, organism-based; conditions: in vivo; how it was run: as §1
[35] = test system: Mus musculus; assay: Urinary Metabolic (3-methoxy-N-methylacetaminophen) profile in the mouse 24 hr after dose of 3 mmol/kg of the compound; format: ADME, organism-based, Urine; conditions: in vivo
[36] = test system: Mus musculus; assay: Time course of Distribution of Radioactivity in Mice spleen after 3 mmol/kg dose of the Compound after 3 h; format: ADME, organism-based; conditions: in vivo; how it was run: as §1
[37] = test system: Mus musculus; assay: Time course of Distribution of Radioactivity in Mice Urine after 3 mmol/kg dose of the Compound after 3 h; format: ADME, organism-based; conditions: in vivo; how it was run: as §1
[38] = test system: Mus musculus; assay: Time course of Distribution of Radioactivity in Mice Urine after 3 mmol/kg dose of the Compound after 24 h; format: ADME, organism-based; conditions: in vivo; how it was run: as §1
[39] = test system: Mus musculus; assay: Time course of Distribution of Radioactivity in Mice brain after 3 mmol/kg dose of the Compound after 24 h; format: ADME, organism-based; conditions: in vivo; how it was run: as §1

## CC(=O)N(C)c1ccc(O)cc1
[1]
  Radioactivity: 0.87 nM equiv (mg of tissue)-1
[2]
  Radioactivity: 0.05 nM equiv (mg of tissue)-1
[3]
  Radioactivity: 3.17 nM equiv mg-1
[4]
  Radioactivity: 0.05 nM equiv (mg of tissue)-1
[5]
  Radioactivity: 0.03 nM equiv mg-1
[6]
  Radioactivity: 3.16 nM equiv (mg of tissue)-1
[7]
  Radioactivity: 501 nM equiv (ml of blood)-1
[8]
  Radioactivity: 1.78 nM equiv (mg of tissue)-1
[9]
  Radioactivity: 1.52 nM equiv (mg of tissue)-1
[10]
  Radioactivity: 1.03 nM equiv (mg of tissue)-1
[11]
  Radioactivity: 0.03 nM equiv (mg of tissue)-1
[12]
  Radioactivity: 7.67 nM equiv (ml of urine)-1
[13]
  Administered dose: 0.6%
[14]
  Radioactivity: 1.58 nM equiv (mg of tissue)-1
[15]
  ED50: > 200 mg/kg
[16]
  Survivors at 24 h: 5
[17]
  Radioactivity: 2.17 nM equiv (mg of tissue)-1
[18]
  Radioactivity: 0.05 nM equiv (mg of tissue)-1
[19]
  Plasma ALT at 24 h: 27 mU ml-1 and 32 mU ml-1
[20]
  Radioactivity: 0.03 nM equiv (mg of tissue)-1
[21]
  Radioactivity: 0.13 nM equiv (mg of tissue)-1
[22]
  Survivors at 24 h: 9
[23]
  Radioactivity: 1855 nM equiv (ml of blood)-1
[24]
  Radioactivity: 0.6 nM equiv (mg of tissue)-1
[25]
  Administered dose: 1.9%
[26]
  Administered dose: 78.9%
[27]
  Radioactivity: 0.49 nM equiv (mg of tissue)-1
[28]
  Radioactivity: 0.08 nM equiv (mg of tissue)-1
[29]
  Radioactivity: 0.61 nM equiv (mg of tissue)-1
[30]
  Radioactivity: 3.73 nM equiv (mg of tissue)-1
[31]
  Radioactivity: 14.6 nM equiv (ml of blood)-1
[32]
  Radioactivity: 0.21 nM equiv (mg of tissue)-1
[33]
  Hepatic necrosis in survivors: 0
[34]
  Radioactivity: 74.5 nM equiv mg-1
[35]
  Administered dose: 13.7%
[36]
  Radioactivity: 0.13 nM equiv (mg of tissue)-1
[37]
  Radioactivity: 3200 nM equiv (ml of urine)-1
[38]
  Radioactivity: 6978 nM equiv (ml of urine)-1
[39]
  Radioactivity: 0.01 nM equiv (mg of tissue)-1
